Experimental data from ChEMBL document CHEMBL3414523, “FimH antagonists: bioisosteres to improve the in vitro and in vivo PK/PD profile” (J Med Chem, 2015).
Values after ≈ are worked out from the molar mass of the structure shown.

What was measured:
[1] = Binding affinity to Escherichia coli recombinant 6-His-tagged FimH CRD expressed in Escherichia coli HM125 after 24 hrs by competitive fluorescence polarization assay
How it was run: (§1)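 Competitive fluorescence polarization with His6-tagged FimH CRD (thrombin cleavage site) and fixed fluorescent reporter ligand, 24 h incubation to reach equilibrium; polarized excitation 485 nm, emission 528 nm on a plate reader. IC50 from four-parameter nonlinear least-squares fit, converted to KD by a modified Cheng–Prusoff equation accounting for ligand depletion.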

Escherichia coli [2] = assay: (§2) Antimicrobial activity against Escherichia coli UTI89 infected in C3H/HeN mouse urinary tract infection model assessed as bacterial load reduction in bladder at 10 mg/kg, po formulated with 5% DMSO in PBS containing 1% Tween 80 administered 40 mins prior to infection measured after 3 hrs relative to control; assay type: functional
Escherichia coli [3] = assay: as §2, with “kidney” for “bladder”; assay type: functional
Escherichia coli [4] = assay: Inhibition of adhesion of Escherichia coli UTI89 clinical isolate to human 5637 cells assessed as MAC90 after 10 mins by flow cytometry; assay type: functional
[5] = Initial plasma concentration in C3H/HeN mouse at 0.625 mg/kg, iv; assay type: ADME, organism-based; set-up: dose 0.625 mg/kg, route intravenous
[6] = Displacement of fluorescently labeled 3'-chloro-N-(2-(3-(3',6'-dihydroxy-3-oxo-3H-spiro[isobenzofuran-1,9'-xanthene]-5-yl)thioureido)ethyl)-4'-((2R,3S,4S,5S,6R)-3,4,5-trihydroxy-6-(hydroxymethyl)tetrahydro-2H-pyran-2-yloxy)biphenyl-4-carboxamide from Escherichia coli recombinant 6-His-tagged FimH CRD expressed in Escherichia coli HM125 after 24 hrs by fluorescence polarization assay; how it was run: as §1
[7] = Displacement of n-heptyl 2-deoxy-alpha-D-mannopyranoside from Escherichia coli recombinant 6-His-tagged FimH CRD expressed in Escherichia coli HM125 after 20 mins by isothermal titration calorimetry
[8] = Apparent permeability across apical to basolateral side in human Caco2 cells by LC/MS analysis; settings: Caco-2
[9] = Apparent permeability across basolateral to apical side in human Caco2 cells by LC/MS analysis; settings: Caco-2
[10] = Plasma protein binding in human by equilibrium dialysis method; assay type: ADME, cell-free; settings: read-out: PPB (converted)
[11] = Half life in rat liver microsomes at 2 uM after 10 mins by LC/MS/MS analysis
Mus musculus [12] = assay: Volume of distribution in C3H/HeN mouse at 0.625 mg/kg, iv; assay type: ADME, organism-based; set-up: dose 0.625 mg/kg, route intravenous; settings: in vivo
Mus musculus [13] = assay: Half life in C3H/HeN mouse at 0.625 mg/kg, iv; assay type: ADME, organism-based; set-up: dose 0.625 mg/kg, route intravenous; settings: in vivo
[14] = AUC (0 to infinity) in C3H/HeN mouse at 0.625 mg/kg, iv; assay type: ADME, organism-based; set-up: time infinity, dose 0.625 mg/kg, route intravenous; settings: plasma
[15] = Total clearance in C3H/HeN mouse at 0.625 mg/kg, iv; assay type: ADME, organism-based; set-up: dose 0.625 mg/kg, route intravenous; settings: in vivo
[16] = Cmax in urine of C3H/HeN mouse at 0.625 mg/kg, iv; assay type: ADME, organism-based; set-up: dose 0.625 mg/kg, route intravenous
Escherichia coli [17] = assay: Antimicrobial activity against Escherichia coli UTI89 infected in C3H/HeN mouse urinary tract infection model assessed as bacterial load reduction in bladder at 1.25 mg/kg, po administered 40 mins prior to infection measured after 3 hrs (reference value: 6.6 log10 CFU); assay type: functional
Escherichia coli [18] = assay: Antimicrobial activity against Escherichia coli UTI89 infected in C3H/HeN mouse urinary tract infection model assessed as bacterial load reduction in kidney at 1.25 mg/kg, po administered 40 mins prior to infection measured after 3 hrs (reference value: 6 log10 CFU); assay type: functional
physchem [19] = settings: buffer, pH 7.4
physchem [20] = settings: octanol/water, pH 7.4
[21] = Dissociation constant, pKa of the compound by NMR spectroscopy; assay type: physicochemical
physchem [22] = settings: buffer, pH 3
[23] = Lipophilicity, log P of the compound; assay type: physicochemical; settings: octanol/water
[24] = Binding affinity to Escherichia coli recombinant 6-His-tagged FimH CRD expressed in Escherichia coli HM125 by isothermal titration calorimetry
[25] = Kinetic solubility of the compound at 0.1 to 0.5 mM at pH 6.61 after 15 hrs by UV/Vis spectrophotometry; assay type: physicochemical; settings: buffer, read-out: Kinetic_solubility
[26] = Effective permeability coefficient, log Pe after 16 hrs by PAMPA; assay type: ADME
[27] = Initial plasma concentration in C3H/HeN mouse at 50 mg/kg, iv; assay type: ADME, organism-based; set-up: dose 50 mg/kg, route intravenous
Mus musculus [28] = assay: Volume of distribution in C3H/HeN mouse at 50 mg/kg, iv; assay type: ADME, organism-based; set-up: dose 50 mg/kg, route intravenous; settings: in vivo
Mus musculus [29] = assay: Half life in C3H/HeN mouse at 50 mg/kg, iv; assay type: ADME, organism-based; set-up: dose 50 mg/kg, route intravenous; settings: in vivo
[30] = AUC (0 to infinity) in C3H/HeN mouse at 50 mg/kg, iv; assay type: ADME, organism-based; set-up: time infinity, dose 50 mg/kg, route intravenous; settings: plasma
Mus musculus [31] = assay: Total clearance in C3H/HeN mouse at 50 mg/kg, iv; assay type: ADME, organism-based; set-up: dose 50 mg/kg, route intravenous; settings: in vivo
[32] = Cmax in urine of C3H/HeN mouse at 50 mg/kg, iv; assay type: ADME, organism-based; set-up: dose 50 mg/kg, route intravenous
[33] = Kinetic solubility of the compound at 0.1 to 0.5 mM at pH 6.51 after 15 hrs by UV/Vis spectrophotometry; assay type: physicochemical; settings: buffer, read-out: Kinetic_solubility
[34] = Half life in rat liver microsomes at 2 uM after 10 mins by LC/MS/MS analysis in presence of NADPH; assay type: ADME
[35] = Kinetic solubility of the compound at 0.1 to 0.5 mM at pH 7.6 after 15 hrs by UV/Vis spectrophotometry; assay type: physicochemical; settings: buffer, read-out: Kinetic_solubility
[36] = Kinetic solubility of the compound at 0.1 to 0.5 mM at pH 3 to 7.4 after 15 hrs by UV/Vis spectrophotometry; assay type: physicochemical; settings: buffer, read-out: Kinetic_solubility

Papp A→B [8] | Papp B→A [9] | fraction unbound [10] | half-life at 10 min, 2 µM ([11]; liver microsomes) | solubility kinetic at 15 h, 500 µM (physchem [19]) | logD at 2 h, 1 µM (physchem [20]) | SMILES | Kd [6] | Kd [7] | other results
 |  |  |  |  |  | O=C(NCCNC(=S)Nc1ccc2c(c1)C(=O)OC21c2ccc(O)cc2Oc2cc(O)ccc21)c1ccc(-c2ccc(O[C@H]3O[C@H](CO)[C@@H](O)[C@H](O)[C@@H]3O)c(Cl)c2)cc1 |  |  | Kd [1]: 1.7 nM
2.2 ×10⁻⁶ cm/s | 22.1 ×10⁻⁶ cm/s | 0.11 | > 60 min | 192 µg/mL (≈ 490 µM) | 2.1 | N#Cc1ccc(-c2ccc(O[C@H]3O[C@H](CO)[C@@H](O)[C@H](O)[C@@H]3O)c(Cl)c2)cc1 | < 1 nM | 1.3 nM | log10cfu (Escherichia coli [2]): 2.68; log10cfu (Escherichia coli [3]): 1.04; Activity (Escherichia coli [4]): 0.094 µg/mL; C0 [5]: 0.36 µg/mL; Vz (Mus musculus [12]): 52.8 mL; t1/2 (Mus musculus [13]): 10.2 min; AUC(0-inf) [14]: 70 ng·h/mL; clearance [15]: 3.63 mL/min; Cmax [16]: 10 µg/mL; log10cfu (Escherichia coli [17]): 1.78; log10cfu (Escherichia coli [18]): 1.07
0.36 ×10⁻⁶ cm/s | 1.76 ×10⁻⁶ cm/s | 0.01 | > 60 min | 246 µg/mL (≈ 599 µM) | 0.4 | CS(=O)(=O)c1ccc(-c2ccc(O[C@H]3O[C@H](CO)[C@@H](O)[C@H](O)[C@@H]3O)cc2)cc1 | 1.7 nM | 3 nM | 
0.4 ×10⁻⁶ cm/s | 1.9 ×10⁻⁶ cm/s |  |  | > 150 µg/mL | 1.1 | OC[C@H]1O[C@H](Oc2ccc(-c3cc(F)c(O)c(F)c3)cc2)[C@@H](O)[C@@H](O)[C@@H]1O | 3.7 nM |  | pKa [21]: 6.5
0.22 ×10⁻⁶ cm/s | 0.29 ×10⁻⁶ cm/s |  |  | > 150 µg/mL | -1.1 | N#CNC(=O)c1ccc(-c2ccc(O[C@H]3O[C@H](CO)[C@@H](O)[C@H](O)[C@@H]3O)cc2)cc1 | 8.4 nM |  | pKa [21]: 2.5; solubility kinetic at 15 h, 500 µM (physchem [22]): > 150 µg/mL
10 ×10⁻⁶ cm/s | 19 ×10⁻⁶ cm/s | 0.07 |  | 21 µg/mL (≈ 63.2 µM) | 2.1 | OC[C@H]1O[C@H](Oc2ccc(-c3ccccc3)cc2)[C@@H](O)[C@@H](O)[C@@H]1O | 15.1 nM |  | logP [23]: 2.1; Kd [24]: 17.7 nM
 |  |  |  |  |  | O=C(NCCOCCOCCNC(=S)Nc1ccc2c(c1)C(=O)OC21c2ccc(O)cc2Oc2cc(O)ccc21)c1ccc(-c2ccc(O[C@H]3O[C@H](CO)[C@@H](O)[C@H](O)[C@@H]3O)c(Cl)c2)cc1 |  |  | Kd [1]: 9.9 nM
0.12 ×10⁻⁶ cm/s | 0.61 ×10⁻⁶ cm/s |  |  | 12 µg/mL (≈ 32 µM) | 0.5 | NC(=O)c1ccc(-c2ccc(O[C@H]3O[C@H](CO)[C@@H](O)[C@H](O)[C@@H]3O)cc2)cc1 | 2.8 nM |  | 
 |  |  | > 60 min |  | < -1.5 | O=C(O)c1ccc(-c2ccc(O[C@H]3O[C@H](CO)[C@@H](O)[C@H](O)[C@@H]3O)cc2)cc1 | 17.9 nM |  | solubility kinetic at 15 h [25]: > 3000 µg/mL; log Pe [26]: impermeable; Kd [24]: 15 nM; C0 [27]: 40 µg/mL; Vz (Mus musculus [28]): 25.2 mL; t1/2 (Mus musculus [29]): 19.8 min; AUC(0-inf) [30]: 23500 ng·h/mL; CL (Mus musculus [31]): 53.1 mL/h; Cmax [32]: 300 µg/mL
4.23 ×10⁻⁶ cm/s |  |  |  |  | 2.14 | COC(=O)c1ccc(-c2ccc(O[C@H]3O[C@H](CO)[C@@H](O)[C@H](O)[C@@H]3O)cc2)cc1 | 3.6 nM |  | solubility kinetic at 15 h [33]: 33.8 µg/mL (≈ 86.6 µM); half-life at 2 µM [34]: 1 min
2 ×10⁻⁶ cm/s | 13.2 ×10⁻⁶ cm/s | 0.01 | > 60 min |  | 1.4 | N#Cc1ccc(-c2ccc(O[C@H]3O[C@H](CO)[C@@H](O)[C@H](O)[C@@H]3O)cc2)cc1 | 2 nM | 2.8 nM | solubility kinetic at 15 h [35]: 186 µg/mL (≈ 520 µM)
1.1 ×10⁻⁶ cm/s | 0.87 ×10⁻⁶ cm/s |  |  | 122 µg/mL (≈ 313 µM) | 0.8 | CNC(=O)c1ccc(-c2ccc(O[C@H]3O[C@H](CO)[C@@H](O)[C@H](O)[C@@H]3O)cc2)cc1 | 2.9 nM | 4.3 nM | 
0.18 ×10⁻⁶ cm/s | 1.3 ×10⁻⁶ cm/s | 0.52 | > 60 min | > 250 µg/mL | 0.2 | O=C(c1ccc(-c2ccc(O[C@H]3O[C@H](CO)[C@@H](O)[C@H](O)[C@@H]3O)cc2)cc1)N1CCOCC1 | 3 nM | 5 nM | C0 [27]: 110 µg/mL; Vz (Mus musculus [28]): 28.3 mL; t1/2 (Mus musculus [29]): 24 min; AUC(0-inf) [30]: 25300 ng·h/mL; CL (Mus musculus [31]): 49.4 mL/h; Cmax [32]: 4610 µg/mL
 |  | < 0.01 | > 60 min |  |  | CNS(=O)(=O)c1ccc(-c2ccc(O[C@H]3O[C@H](CO)[C@@H](O)[C@H](O)[C@@H]3O)cc2)cc1 | 2.7 nM | 3.5 nM | C0 [27]: 152 µg/mL; Vz (Mus musculus [28]): 19.5 mL; t1/2 (Mus musculus [29]): 114 min; AUC(0-inf) [30]: 175000 ng·h/mL; CL (Mus musculus [31]): 7.1 mL/h; Cmax [32]: 387 µg/mL
7 ×10⁻⁶ cm/s | 9.4 ×10⁻⁶ cm/s |  |  |  |  | CCCCCCCO[C@H]1O[C@H](CO)[C@@H](O)[C@H](O)[C@@H]1O | 28.3 nM |  | Kd [24]: 28.9 nM; solubility kinetic at 15 h [36]: > 3000 µg/mL; half-life at 10 min, 2 µM ([11]; microsomes): 13 min
 |  |  |  |  |  | OC[C@H]1O[C@H](Oc2ccc(-c3ccc(-c4nnn[nH]4)cc3)cc2)[C@@H](O)[C@@H](O)[C@@H]1O | 5.7 nM |  | pKa [21]: 3.7
